From ChEMBL document CHEMBL1128426, “Cyclic variations of 3-quinolinecarboxamides and effects on antiherpetic activity” (1995)
Converted amounts (≈) assume the structure as drawn. The source made the active and inactive calls.

Assays:
[1] = tested on: Vero; assay: In vitro anti-herpetic activity against HSV-2 plaque formation in vero cells; no activity; format: functional, cell-based; details: Chlorocebus sabaeus
Outline: (§1)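 HSV-2 plaque reduction in Vero cells. MIC is the lowest concentration that inhibited plaque formation by 50%. For active compounds, values are the mean of at least two experiments, SD under ±50%.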

[2] = tested on: Vero; assay: The compound was tested in vitro for the highest concentration (maximum tolerated level) that showed no cellular toxicity by visualization of stained cells.; format: functional, Chlorocebus sabaeus
Outline: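 Maximum tolerated level, run alongside the HSV-2 plaque assay in Vero cells: the highest concentration showing no cellular toxicity when the stained cells were inspected visually.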

[3] = tested on: Mus musculus; assay: The maximum tolerated dose (MTD) was defined as the highest dose of compound that did not show any signs of toxicity in mice after po administration.; format: functional
Outline: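 Oral dosing in mice within the HSV-2 infection model. MTD is the highest dose showing no overt signs of toxicity.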

[4] = tested on: Vero; assay: In vitro anti-herpetic activity against HSV-2 plaque formation in vero cells.; format: functional; details: Chlorocebus sabaeus; outline: as §1
[5] = tested on: Mus musculus; assay: The compound was tested in vivo for the lowest dose(minimum effective dose) at which anti-herpetic activity was observed in terms of survival times of mice after po administration; no activity; format: functional, organism-based
[6] = tested on: Mus musculus; assay: The compound was tested in vivo for the lowest dose(minimum effective dose) at which anti-herpetic activity (HSV-2) was observed in terms of survival times of mice after po administration; no activity; format: functional, organism-based
[7] = tested on: Mus musculus; assay: The compound was tested in vivo for the lowest dose(minimum effective dose) at which anti-herpetic activity was observed in terms of survival times of mice after po administration.; format: functional; details: read-out: MED
Outline: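 HSV-2 infection model in mice, test agent given orally. MED is the lowest dose giving survival times statistically different from placebo, based on at least two experiments for active compounds.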

SMILES	MIC [1]	MTL [2] [µg/mL]	MTD [3] [mg/kg]	MIC [4] [µg/mL]	MED [5]	MED [6]	minimal effective dose [7] [mg/kg]
CCn1cc2c(O)cnc-2c2ccc(-c3ccncc3)cc21	inactive	100					
CCn1cc2c(=O)n(C)nc-2c2ccc(-c3ccncc3)cc21	inactive	3.1					
CCn1cc2c(=O)[nH]nc-2c2ccc(-c3ccncc3)cc21		50	>200	27 (≈ 93 µM)	inactive		
CCn1cc2c(=O)onc-2c2ccc(-c3ccncc3)cc21		>100	>400	6.3 (≈ 21.6 µM)		inactive	
NC(=O)c1cn(-c2ccc(F)cc2)c2cc(-c3ccncc3)ccc2c1=O		6.25	50	0.24 (≈ 0.668 µM)			25
CCn1cc(C(N)=O)c(=O)c2ccc(-c3ccncc3)cc21		12.5	50	6.5 (≈ 22.2 µM)			50
CCn1cc2c(=O)ncnc-2c2ccc(-c3ccncc3)cc21	inactive	>100					
CCn1c(C)c2c(=O)onc-2c2ccc(-c3ccncc3)cc21		>100	>50	2.9 (≈ 9.5 µM)	inactive		
CCn1c(C)c(C(N)=O)c(=O)c2ccc(-c3ccncc3)cc21	inactive	50					
CCn1cc2c(=O)n(-c3ccccc3)nc-2c2ccc(-c3ccncc3)cc21	inactive	>100					
Nc1nc2c(ncn2COCCO)c(=O)[nH]1 [ACYCLOVIR]		>200	>200	1.3 (≈ 5.77 µM)			12
